Tests used:
[1] = tested on: Human immunodeficiency virus 1; test: In Vitro Anti-HIV activity of the compound; assay type: functional; conditions: read-out: ED50 (the source's name)
[2] = tested on: Trypanosoma brucei brucei; test: In vitro antitrypanosomal activity against Trypanosomal 110 (EATRO)strain; assay type: functional, organism-based
[3] = tested on: Trypanosoma brucei rhodesiense; test: Mean survival days against T.b. rhodesiense KETRI 243 tested in mice after intra peritoneal administration at 100 mg/kg for 7 days.; assay type: functional
Mus musculus [4] = test: Ratio of number of mice cured to that of total treated with the compound at 25 mg/kg for 3 days; assay type: functional
MCF7 [5] = test: In vitro Neoplastic Anti Activity against Human Breast adenocarcinoma MCF-7 Cell lines; assay type: functional, cell-based
Mus musculus [6] = test: Ratio of number of mice cured to that of total treated with the compound at 50 mg/kg for 7 days; assay type: functional
L1210 [7] = test: In vitro inhibition of AdoMetDC derived from L1210 Murine Leukemia Cells.; assay type: functional; conditions: Mus musculus, read-out: ID50 (the source's name)
Mus musculus [8] = test: Ratio of number of mice cured to that of total treated with the compound at 10 mg/kg for 3 days; assay type: functional
[9] = tested on: Trypanosoma brucei rhodesiense; test: In vitro antitrypanosomal activity against Trypanosomal 243 (KETRI)strain; assay type: functional, organism-based
[10] = tested on: Trypanosoma brucei brucei; test: Mean survival days against T.b. peritoneal administration at 10 mg/kg for 3 days.; assay type: functional
CCRF-CEM = test: Concentration that causes morphological changes in noninfected CEM-SS cells; assay type: functional; conditions: Homo sapiens, read-out: TC50 (the source's name)
[11] = Differential selectivity as the ratio of TC50 value to that of EC50 value.; assay type: functional
Method in brief: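 Syncytial plaque assay: log-phase CEM-SS cells were PBS-washed and plated at 50 000 per well in serum-free RPMI-1640 on poly-L-lysine-coated wells (30 min, 37 °C). They were inoculated with HIV-1 (60–90 PFU) for 120 min, then overlaid with compound in growth medium (2-fold dilutions, 0.00015–20 μM). A second overlay followed on day 3, with 5 days total. EC50 is 50% inhibition of plaque formation. TC50 is morphological change in noninfected CEM-SS cells.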

Mus musculus [12] = test: Ratio of number of mice cured to that of total treated with the compound at 25 mg/kg for 7 days; assay type: functional
Mus musculus [13] = test: Ratio of number of mice cured to that of total treated with the compound at 100 mg/kg for 7 days; assay type: functional
A549 [14] = test: In vitro Antineoplastic Activity against Human non small cell lung carcinoma A549 Cell lines; assay type: functional, cell-based
HT-29 [15] = test: In vitro Neoplastic Anti Activity in Human Colon adenocarcinoma HT-29 Cell lines; assay type: functional, cell-based
Mus musculus [16] = test: Ratio of number of mice cured to that of total treated with the compound at 50 mg/kg for 3 days; assay type: functional
[17] = tested on: Trypanosoma brucei rhodesiense; test: In vitro antitrypanosomal activity against Trypanosomal 243 As 10e-3 (KETRI)strain; assay type: functional, organism-based
[18] = tested on: Trypanosoma brucei rhodesiense; test: Mean survival days against T.b. rhodesiense KETRI 243 tested in mice after intra peritoneal administration at 25 mg/kg for 7 days.; assay type: functional
[19] = tested on: Trypanosoma brucei brucei; test: Mean survival days against T.b. peritoneal administration at 50 mg/kg for 3 days.; assay type: functional
[20] = tested on: Trypanosoma brucei rhodesiense; test: Mean survival days against T.b. rhodesiense KETRI 243 tested in mice after intra peritoneal administration at 50 mg/kg for 7 days.; assay type: functional
[21] = tested on: Trypanosoma brucei brucei; test: Mean survival days against T.b. peritoneal administration at 25 mg/kg for 3 days.; assay type: functional
[22] = tested on: Trypanosoma brucei rhodesiense; test: In vitro antitrypanosomal activity against Trypanosomal 269 (KETRI)strain; assay type: functional, organism-based
MCF7 [23] = test: In vitro Antineoplastic Activity against Adriamycin resistant Human Breast adenocarcinoma MCF7-Adr Cell lines; assay type: functional, cell-based
A121 [24] = test: In vitro Antineoplastic Activity against Human ovarian carcinoma A121 Cell lines; assay type: functional, cell-based
L1210 [25] = test: In vitro Neoplastic Activity against L1210 mucerine leukemia Cell lines; assay type: functional, cell-based; conditions: Mus musculus
Method in brief: (§1)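 SRB growth assay. Cell lines were grown as monolayers in RPMI-1640 with 5% FCS, 5% NuSerum IV, 20 mM HEPES and 2 mM glutamine, and seeded at 400–1200 cells/well. They attached for 15–18 h before drug. Ten concentrations over 5 logs were tested, with final DMSO ≤0.25%. Exposure was 72 h at 37 °C. Cells were TCA-fixed, stained with sulforhodamine B and read at OD 570 nm. IC50 is 50% growth inhibition.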

MCF7 [26] = test: In vitro Anti Neoplastic Activity against Human Breast adenocarcinoma MCF-7 Cell lines; assay type: functional, cell-based; method in brief: as §1
HT-29 [27] = test: In vitro Antineoplastic Activity in Human Colon adenocarcinoma HT-29 Cell lines; assay type: functional, cell-based; method in brief: as §1
L1210 [28] = test: In vitro Anti Neoplastic Activity against L1210 murine leukemia Cell lines; assay type: functional, cell-based; conditions: Mus musculus; method in brief: as §1
[29] = tested on: Trypanosoma brucei rhodesiense; test: In vitro antitrypanosomal activity against Trypanosomal 243 (KETRI)strain at a dose of 100 uM; assay type: functional
[30] = tested on: Trypanosoma brucei brucei; test: In vitro antitrypanosomal activity against Trypanosomal 110 (EATRO)strain at a dose of 100 uM; assay type: functional
MCF7 [31] = test: In vitro Anti Neoplastic Activity against Adriamycin resistant Human Breast adenocarcinoma MCF7-Adr Cell lines; assay type: functional, cell-based; method in brief: as §1
A549 [32] = test: In vitro anti Neoplastic Activity against Human non small cell lung carcinoma A549 Cell lines; assay type: functional, cell-based; method in brief: as §1
A121 [33] = test: In vitro anti Neoplastic Activity against Human ovarian carcinoma A121 Cell lines; assay type: functional, cell-based; method in brief: as §1
HT-29 [34] = test: In vitro anti Neoplastic Activity in Human Colon adenocarcinoma HT-29 Cell lines; assay type: functional, cell-based; method in brief: as §1
[35] = tested on: Trypanosoma brucei rhodesiense; test: In Vitro inhibition of Trypanosomal 243 (KETRI)strain by the compound at a dose of 100 uM; assay type: functional
MCF7 [36] = test: In vitro anti Neoplastic Activity against Human Breast adenocarcinoma MCF-7 Cell lines; assay type: functional, cell-based; method in brief: as §1
[37] = tested on: Trypanosoma brucei brucei; test: In Vitro inhibition of Trypanosomal 110 (EATRO)strain by the compound at a dose of 100 uM; assay type: functional
MCF7 [38] = test: In vitro anti Neoplastic Activity against Adriamycin resistant Human Breast adenocarcinoma MCF7-Adr Cell lines; assay type: functional, cell-based; method in brief: as §1
L1210 [39] = test: In Vitro inhibition of L1210 Murine Leukemia Cells by the compound at a dose of 100 uM; assay type: functional; conditions: Mus musculus
[40] = tested on: Trypanosoma brucei brucei; test: In vitro anti trypanosomal activity against Trypanosomal 110 (EATRO)strain; assay type: functional, organism-based
[41] = tested on: Trypanosoma brucei rhodesiense; test: In vitro anti trypanosomal activity against Trypanosomal 243 As 10e-3 (KETRI)strain; assay type: functional, organism-based
[42] = tested on: Trypanosoma brucei rhodesiense; test: In vitro anti trypanosomal activity against Trypanosomal 243 (KETRI)strain; assay type: functional, organism-based
[43] = tested on: Trypanosoma brucei rhodesiense; test: In vitro anti trypanosomal activity against Trypanosomal 269 (KETRI)strain; assay type: functional, organism-based

CN(C/C=C\CN)C[C@H]1O[C@@H](n2cnc3c(N)ncnc32)[C@H](O)[C@@H]1O
EC50 [1]: 0.93 µM
IC50 [2]: 0.1 µM
MSD [3]: 32 days
No. cured/total (Mus musculus [4]): 5
IC50 (MCF7 [5]): > 100 µM
No. cured/total (Mus musculus [6]): 2
IC50 (L1210 [7]): 0.078 µM
No. cured/total (Mus musculus [8]): 4
IC50 [9]: 0.04 µM
MSD [10]: 12 days
CC50 (CCRF-CEM): < 6.25 µM
Selectivity [11]: 6.7
No. cured/total (Mus musculus [12]): 2
No. cured/total (Mus musculus [13]): 4
IC50 (A549 [14]): 3 µM
IC50 (HT-29 [15]): > 100 µM
No. cured/total (Mus musculus [16]): 5
IC50 [17]: 0.1 µM
MSD [18]: 31 days
MSD [19]: >34 days
MSD [20]: 31.3 days
MSD [21]: >34 days
IC50 [22]: 0.22 µM
IC50 (MCF7 [23]): 200 µM
IC50 (A121 [24]): > 100 µM

CN(C/C=C\CN)CC1OC(n2cnc3c(N)ncnc32)CC1O (configuration not stated)
IC50 [2]: 4.2 µM
IC50 (L1210 [7]): 20 µM
IC50 [9]: 2.9 µM
IC50 (L1210 [25]): 500 µM
IC50 [17]: 30 µM
IC50 [22]: 74 µM

CNC[C@H]1OC(n2cnc3c(N)ncnc32)[C@H](O)[C@@H]1O (some centres not stated)
IC50 (MCF7 [26]): > 100 µM
IC50 (HT-29 [27]): > 100 µM
IC50 (L1210 [28]): > 600 µM
inhibition at 100 µM [29]: 26%
IC50 (A549 [14]): > 100 µM
inhibition at 100 µM [30]: 44%
IC50 (MCF7 [31]): > 100 µM
IC50 (A121 [24]): > 100 µM

CN(Cc1ccc(CN)cc1)C[C@H]1OC(n2cnc3c(N)ncnc32)[C@H](O)[C@@H]1O (some centres not stated)
IC50 (A549 [32]): > 100 µM
IC50 (A121 [33]): > 100 µM
IC50 (HT-29 [34]): > 100 µM
IC50 (L1210 [28]): > 600 µM
inhibition at 100 µM [35]: 23%
IC50 (MCF7 [36]): > 100 µM
inhibition at 100 µM [37]: 21%
IC50 (MCF7 [38]): > 100 µM
inhibition at 100 µM (L1210 [39]): 21%

CN(C/C=C\CN)C[C@H]1O[C@@H](n2cnc3c(N)nc(N)nc32)[C@H](O)[C@@H]1O
IC50 [40]: 4.5 µM
IC50 [41]: 2 µM
IC50 [42]: 3.8 µM
IC50 [43]: 19 µM

Reference: ChEMBL document CHEMBL1135645, “Synthesis and evaluation of analogues of 5'-([(Z)-4-amino-2-butenyl]methylamino)-5'-deoxyadenosine as inhibitors of tumor cell growth, trypanosomal growth, and HIV-1 infectivity” (J Med Chem, 2002)
